pIC50: −log10 of the molar value. Converted amounts (≈) assume the structure as drawn.
Columns and labels:
[1] = Spermicidal activity in human sperms assessed as motility measured within 30 secs by phase contrast microscopy; type: functional, Sperm
In short: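 Liquefied human semen (0.05 mL) was added to 0.25 mL test solution and vortexed 10 s at low speed. Motile sperm were scored visually under phase contrast in five fields within 30 s; assays in triplicate; MEC = minimum effective concentration.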

Candida albicans = assay: Antifungal activity against Candida albicans after 48 hrs by broth microdilution method; type: functional
In short: (§1)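 NCCLS broth microdilution in RPMI 1640 buffered with MOPS; starting inoculum 1–5 × 10^3 CFU/mL; plates incubated at 35 °C; MIC read after 48 h.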

Cryptococcus neoformans = assay: Antifungal activity against Cryptococcus neoformans after 48 hrs by broth microdilution method; type: functional; in short: as §1
Sporothrix schenckii = assay: Antifungal activity against Sporothrix schenckii after 48 hrs by broth microdilution method; type: functional; in short: as §1
[2] = system: Trichophyton mentagrophytes; assay: Antifungal activity against Trichophyton mentagrophytes after 48 hrs by broth microdilution method; type: functional; in short: as §1
Candida parapsilosis = assay: Antifungal activity against Candida parapsilosis ATCC 22019 after 48 hrs by broth microdilution method; type: functional; conditions: Lodderomyces parapsilosis, ATCC 22019, 48 h; in short: as §1
Trichomonas vaginalis [3] = assay: Antitrichomonas activity against trophozoite stage of Trichomonas vaginalis clinical isolate assessed as cell viability under anaerobic condition after 48 hrs by trypan blue exclusion assay; type: functional
In short: (§2)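 Log-phase T. vaginalis grown in TYM with 10% FCS, vitamin mix and penicillin/streptomycin at 37 °C. Compounds were made as 100 µg/mL DMSO stocks and serially diluted in TYM down to 0.1 µg/mL; DMSO/TYM served as vehicle. Parasites were incubated anaerobically at 37 °C, and viability was checked by trypan blue exclusion from 3 to 48 h. MIC = lowest concentration killing all cells by 48 h; each test was repeated three times.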

Trichomonas vaginalis [4] = assay: Antitrichomonas activity against metronidazole-resistant trophozoite stage of Trichomonas vaginalis ATCC 50143 assessed as cell viability under anaerobic condition after 48 hrs by trypan blue exclusion assay; type: functional; conditions: ATCC 50143, 48 h; in short: as §2
Trichomonas vaginalis [5] = assay: Potency index, ratio of metronidazole MIC to compound MIC for metronidazole-resistant trophozoite stage of Trichomonas vaginalis ATCC 50143; type: functional
Trichomonas vaginalis [6] = assay: Selectivity ratio of MIC for metronidazole-resistant trophozoite stage of Trichomonas vaginalis ATCC 50143 to MIC for metronidazole-susceptible trophozoite stage of Trichomonas vaginalis; type: functional
[7] = Toxicity in Lactobacillus jensenii ATCC 25258 after 72 hrs
HeLa = assay: Cytotoxicity against human HeLa cells after 5 hrs by lactate dehydrogenase release assay; type: cell-based
In short: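 HeLa cells were seeded at 2×10^4/well in triplicate and grown 24 h at 37 °C in 5% CO2. The DMEM was then replaced with medium holding serially diluted compound, and plates were incubated 5 h. LDH release in the supernatant was measured colorimetrically at 490 nm, and IC50 was derived from it.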

[8] = Selectivity index, ratio of IC50 for Lactobacillus jensenii ATCC 25258 to MIC for trophozoite stage of Trichomonas vaginalis clinical isolate
[9] = Selectivity index, ratio of IC50 for Lactobacillus jensenii ATCC 25258 to MIC for metronidazole resistant trophozoite stage of Trichomonas vaginalis ATCC 50143

SMILES | MIC (Candida albicans) [µM] | MIC (Cryptococcus neoformans) [µM] | MIC (Sporothrix schenckii) [µM] | MIC [2] [µM] | MIC (Candida parapsilosis) [µM] | MIC (Trichomonas vaginalis [3]) [µM] | MIC (Trichomonas vaginalis [4]) [µM] | MEC [1] [%] | Ratio (Trichomonas vaginalis [5]) | Selectivity ratio (Trichomonas vaginalis [6]) | pIC50 [7] | pIC50 (HeLa) | Selectivity Index [8] | Selectivity Index [9]
S=C(SSC(=S)N1CCOCC1)N1CCOCC1 | 76.9 (≈ 25 µg/mL) | 38.4 (≈ 12.5 µg/mL) | 76.9 (≈ 25 µg/mL) | 38.4 (≈ 12.5 µg/mL) | 76.9 (≈ 25 µg/mL) | 9.6 (≈ 3.12 µg/mL) | 9.6 (≈ 3.12 µg/mL) | 0.1 | 16 |  |  |  |  | 
CN(Cc1ccccc1)C(=S)SSC(=S)N(C)Cc1ccccc1 | 31.8 (≈ 12.5 µg/mL) | 7.9 (≈ 3.1 µg/mL) | 31.8 (≈ 12.5 µg/mL) | 63.6 (≈ 25 µg/mL) | > 127 | 7.9 (≈ 3.1 µg/mL) | 31.8 (≈ 12.5 µg/mL) | >1 | 4 | 4 |  |  |  | 
S=C(SSC(=S)N(C1CCCCC1)C1CCCCC1)N(C1CCCCC1)C1CCCCC1 | 48.7 (≈ 25 µg/mL) | 24.3 (≈ 12.5 µg/mL) | 97.4 (≈ 50 µg/mL) | 97.4 (≈ 50 µg/mL) | > 97.4 | > 194 | > 194 | >1 |  |  |  |  |  | 
O=[N+]([O-])c1ccc(N2CCN(C(=S)SSC(=S)N3CCN(c4ccc([N+](=O)[O-])cc4C(F)(F)F)CC3)CC2)c(C(F)(F)F)c1 | 35.6 (≈ 24.9 µg/mL) | > 71.3 | > 71.3 | 71.3 (≈ 50 µg/mL) | > 71.3 | > 142 | > 142 | 0.1 |  |  |  |  |  | 
CC1CCN(C(=S)SSC(=S)N2CCC(C)CC2)CC1 | 17.9 (≈ 6.24 µg/mL) | 8.9 (≈ 3.1 µg/mL) | 35.8 (≈ 12.5 µg/mL) | 35.8 (≈ 12.5 µg/mL) | 143 (≈ 49.9 µg/mL) | 35.8 (≈ 12.5 µg/mL) | 35.8 (≈ 12.5 µg/mL) | 1 | 4 |  |  |  |  | 
CCOC(=O)N1CCN(C(=S)SSC(=S)N2CCN(C(=O)OCC)CC2)CC1 | 53.4 (≈ 24.9 µg/mL) | 26.7 (≈ 12.5 µg/mL) | 107 (≈ 49.8 µg/mL) | 107 (≈ 49.8 µg/mL) | 53.4 (≈ 24.9 µg/mL) | 13.3 (≈ 6.21 µg/mL) | 13.3 (≈ 6.21 µg/mL) | 1 | 8 |  |  |  |  | 
C=CCN1CCN(C(=S)SSC(=S)N2CCN(CC=C)CC2)CC1 | 62 (≈ 25 µg/mL) | > 124 | > 124 | 124 (≈ 49.9 µg/mL) | 124 (≈ 49.9 µg/mL) | 15.5 (≈ 6.24 µg/mL) | 62 (≈ 25 µg/mL) | 0.001 | 2 |  | 2.44 | 2.87 | 86 | 21

Second part, led by results:

MIC (Candida albicans) [µM] | MIC (Cryptococcus neoformans) [µM] | MIC (Sporothrix schenckii) [µM] | MIC [2] [µM] | MIC (Candida parapsilosis) [µM] | MIC (Trichomonas vaginalis [3]) [µM] | MIC (Trichomonas vaginalis [4]) [µM] | SMILES | MEC [1] [%] | Ratio (Trichomonas vaginalis [5]) | Selectivity ratio (Trichomonas vaginalis [6]) | pIC50 [7] | pIC50 (HeLa) | Selectivity Index [8] | Selectivity Index [9]
64.8 (≈ 50 µg/mL) | 64.8 (≈ 50 µg/mL) | 16.2 (≈ 12.5 µg/mL) | 16.2 (≈ 12.5 µg/mL) | > 64.8 | > 129 | > 129 | CCCCCCCCCCCCCCCCN1CCN(C(=S)SSC(=S)N2CCN(CCCCCCCCCCCCCCCC)CC2)CC1 | 1 |  |  |  |  |  | 
66.2 (≈ 50 µg/mL) | 33.1 (≈ 25 µg/mL) | 66.2 (≈ 50 µg/mL) | > 66.2 | 66.2 (≈ 50 µg/mL) | > 132 | > 132 | CCCCCCCCCCSC(=S)N1CCN(C(=S)SSC(=S)N2CCN(C(=S)SCCCCCCCCCC)CC2)CC1 | 1 |  |  |  |  |  | 
> 71.3 | > 71.3 | > 71.3 | > 71.3 | > 71.3 | > 142 | > 142 | S=C(SCCN1CCOCC1)N1CCN(C(=S)SSC(=S)N2CCN(C(=S)SCCN3CCOCC3)CC2)CC1 | 0.5 |  |  |  |  |  | 
97.8 (≈ 49.9 µg/mL) | > 97.8 | 97.8 (≈ 49.9 µg/mL) | 97.8 (≈ 49.9 µg/mL) | > 97.8 | > 195 | > 195 | Fc1ccc(N2CCN(C(=S)SSC(=S)N3CCN(c4ccc(F)cc4)CC3)CC2)cc1 | >1 |  |  |  |  |  | 
> 104 | 104 (≈ 49.6 µg/mL) | 104 (≈ 49.6 µg/mL) | 52.4 (≈ 25 µg/mL) | > 104 | > 209 | > 209 | S=C(SSC(=S)N1CCN(c2ccccn2)CC1)N1CCN(c2ccccn2)CC1 | 1 |  |  |  |  |  | 
104 (≈ 49.8 µg/mL) | > 104 | > 104 | 52.1 (≈ 24.9 µg/mL) | > 104 | > 208 | > 208 | CS(=O)(=O)N1CCN(C(=S)SSC(=S)N2CCN(S(C)(=O)=O)CC2)CC1 | 1 |  |  |  |  |  | 

— ChEMBL document CHEMBL3792366, “Role of disulfide linkage in action of bis(dialkylaminethiocarbonyl)disulfides as potent double-Edged microbicidal spermicide: Design, synthesis and biology” (Eur J Med Chem, 2016)
